Test results as given in PMC4607043 (International journal of biological macromolecules, 2015).

Legend:
ATP synthase = settings: cited from earlier work
βD386R [1] = test: Growth on succinate plates; type: cell-based, E. coli; settings: 3 days, estimated by eye, means of four to six experiments
In short: (§1)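 E. coli DK8 carrying plasmid-borne ATP synthase genes (wild-type pBWU13.4; mutants made by site-directed mutagenesis and sequence-verified) were grown on plates with succinate as the non-fermentable carbon source, with or without test peptide. Growth was scored by eye after 3 days on a scale from ++++ (normal/heavy) to − (none). Values are means of four to six experiments.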

βD380A/βD386A [2] = test: Growth yield in limiting glucose; type: cell-based, E. coli; settings: 3–5 mM glucose, wild type in absence of peptides = 100%, means of four to six experiments
In short: (§2)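 Measures oxidative plus substrate-level phosphorylation as growth on limiting glucose (3–5 mM). The host is E. coli DK8 carrying plasmid pBWU13.4, which encodes all ATP synthase genes, or site-directed βD380/βD386 mutants built on a βY331W background; mutations were confirmed by sequencing. Cultures were grown with or without each of two C-amidated test peptides (>95% HPLC purity, dissolved in deionized water). pUC118/DK8 served as the null strain.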

βD380R/βD386R [3] = test: Growth on succinate plates; type: cell-based, E. coli; settings: 3 days, estimated by eye, means of four to six experiments
In short: as §1

βD380A [4] = test: Growth on succinate plates; type: cell-based, E. coli; settings: 3 days, estimated by eye, means of four to six experiments
In short: as §1

βD386A [5] = test: Growth yield in limiting glucose; type: cell-based, E. coli; settings: 3–5 mM glucose, wild type in absence of peptides = 100%, means of four to six experiments
In short: as §2

Null (pUC118/DK8) = test: Growth yield in limiting glucose; type: cell-based, E. coli; settings: 3–5 mM glucose, wild type in absence of peptides = 100%, means of four to six experiments
βD386Q [6] = test: Growth on succinate plates; type: cell-based, E. coli; settings: 3 days, estimated by eye, means of four to six experiments
In short: as §1

βD380R [7] = test: Growth yield in limiting glucose; type: cell-based, E. coli; settings: 3–5 mM glucose, wild type in absence of peptides = 100%, means of four to six experiments
In short: as §2

βD380R [8] = test: Growth on succinate plates; type: cell-based, E. coli; settings: 3 days, estimated by eye, means of four to six experiments
In short: as §1

βD380Q [9] = test: Growth on succinate plates; type: cell-based, E. coli; settings: 3 days, estimated by eye, means of four to six experiments
In short: as §1

Wild-type (pBWU13.4/DK8) [10] = test: Growth on succinate plates; type: cell-based, E. coli; settings: 3 days, estimated by eye, means of four to six experiments
In short: as §1

βD380R/βD386R [11] = test: Growth yield in limiting glucose; type: cell-based, E. coli; settings: 3–5 mM glucose, wild type in absence of peptides = 100%, means of four to six experiments
In short: as §2

[12] = tested on: membrane bound F1Fo ATP synthase mutant βD386R; test: Inhibition of ATPase activity, βD386R; type: biochemical, Escherichia coli; settings: at maximal inhibition, preincubated 60 min at room temperature, pH 8.0
In short: (§3)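 Wild-type or mutant membrane-bound F1Fo was prepared by French press, washed, and taken up in 50 mM TrisSO4 pH 8.0, 2.5 mM MgSO4. It was preincubated with a range of test peptide concentrations for 60 min at room temperature, then assayed with 10 mM NaATP, 4 mM MgCl2, 50 mM TrisSO4 pH 8.5 for 5–10 min using 20–30 µg protein. Reactions were stopped with SDS (3.3% final) and Pi read at OD700 (Taussky–Shorr). Activity is relative to wild type without peptide, from duplicate tubes and two or more membrane preparations.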

Wild-type (pBWU13.4/DK8) [13] = test: Growth yield in limiting glucose; type: cell-based, E. coli; settings: 3–5 mM glucose, wild type in absence of peptides = 100%, means of four to six experiments
In short: as §2

mutant E. coli cells = test: Growth in presence of peptides, mutants; type: cell-based; settings: succinate plates and limiting glucose
βY331W [14] = test: Growth yield in limiting glucose; type: cell-based, E. coli; settings: 3–5 mM glucose, wild type in absence of peptides = 100%, means of four to six experiments
In short: as §2

[15] = tested on: membrane bound F1Fo ATP synthase mutants βD380A/Q/R or βD386A/Q/R; test: Inhibition of ATPase activity, single mutants as a group; type: biochemical, Escherichia coli; settings: for inhibition of ATPase, single mutants (in words): single mutations with replacement of Asp to Ala, Gln, or Arg
In short: as §3

βD380A [16] = test: Growth yield in limiting glucose; type: cell-based, E. coli; settings: 3–5 mM glucose, wild type in absence of peptides = 100%, means of four to six experiments
In short: as §2

βY331W [17] = test: Growth on succinate plates; type: cell-based, E. coli; settings: 3 days, estimated by eye, means of four to six experiments
In short: as §1

βD386R [18] = test: Growth yield in limiting glucose; type: cell-based, E. coli; settings: 3–5 mM glucose, wild type in absence of peptides = 100%, means of four to six experiments
In short: as §2

βD380Q/βD386Q [19] = test: Growth yield in limiting glucose; type: cell-based, E. coli; settings: 3–5 mM glucose, wild type in absence of peptides = 100%, means of four to six experiments
In short: as §2

βD386Q [20] = test: Growth yield in limiting glucose; type: cell-based, E. coli; settings: 3–5 mM glucose, wild type in absence of peptides = 100%, means of four to six experiments
In short: as §2

βD386A [21] = test: Growth on succinate plates; type: cell-based, E. coli; settings: 3 days, estimated by eye, means of four to six experiments
In short: as §1

βD380Q/βD386Q [22] = test: Growth on succinate plates; type: cell-based, E. coli; settings: 3 days, estimated by eye, means of four to six experiments
In short: as §1

βD380A/βD386A [23] = test: Growth on succinate plates; type: cell-based, E. coli; settings: 3 days, estimated by eye, means of four to six experiments
In short: as §1

[24] = tested on: membrane bound F1Fo ATP synthase mutant βD380R; test: Inhibition of ATPase activity, βD380R; type: biochemical, Escherichia coli; settings: at maximal inhibition, preincubated 60 min at room temperature, pH 8.0
In short: as §3

[25] = tested on: membrane bound F1Fo ATP synthase double mutants βD380A/βD386A, βD380Q/βD386Q, or βD380R/βD386R; test: Inhibition of ATPase activity, double mutants as a group; type: biochemical, Escherichia coli
In short: as §3

wild type E. coli cells = test: Growth in presence of peptides, wild-type; type: cell-based; settings: succinate plates and limiting glucose
In short: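 Wild-type DK8/pBWU13.4 was grown with test peptide on succinate plates, scored by eye after 3 days, and in limiting glucose (3–5 mM). Glucose growth yield is expressed relative to wild type without peptide, set as 100%. Values are means of four to six experiments.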

βD380Q [26] = test: Growth yield in limiting glucose; type: cell-based, E. coli; settings: 3–5 mM glucose, wild type in absence of peptides = 100%, means of four to six experiments
In short: as §2

Compound: [Cl][Al]([Cl])[Cl] [AlCl3]
- maximal inhibition of mutant or wild-type ATP synthase (in words) (ATP synthase): partially or incompletely inhibited

Compound: melittin-amide
- Growth on succinate plates (βD386R [1]): +++/+++
- Growth yield in limiting glucose (βD380A/βD386A [2]): 75%
- Growth on succinate plates (βD380R/βD386R [3]): ++/++
- Growth on succinate plates (βD380A [4]): +++/+++
- Growth yield in limiting glucose (βD386A [5]): 79%
- Growth yield in limiting glucose (Null (pUC118/DK8)): 43%
- Growth on succinate plates (βD386Q [6]): +++/+++
- Growth yield in limiting glucose (βD380R [7]): 82%
- Growth on succinate plates (βD380R [8]): +++/+++
- Growth on succinate plates (βD380Q [9]): +++/+++
- Growth on succinate plates (Wild-type (pBWU13.4/DK8) [10]): ±/±
- Growth yield in limiting glucose (βD380R/βD386R [11]): 66%
- prevention of inhibition (residual activity) [12]: 80%
- Growth yield in limiting glucose (Wild-type (pBWU13.4/DK8) [13]): 20%
- growth of mutant cells in presence of peptide (in words) (mutant E. coli cells): not much affected
- Growth yield in limiting glucose (βY331W [14]): 22%
- refractoriness of mutants to peptide induced inhibition (in words) ([15]; all of the mutations used in this study (single and double)): refractory
- inhibition of ATPase, single mutants (in words) [15]: decreased inhibition
- inhibition of ATPase, single mutants (in words) ([15]; listed as c-terminal amide bound melittin): only partial inhibition
- Growth yield in limiting glucose (βD380A [16]): 89%
- Growth on succinate plates (βY331W [17]): ±/±
- Growth yield in limiting glucose (βD386R [18]): 70%
- Growth yield in limiting glucose (βD380Q/βD386Q [19]): 72%
- Growth yield in limiting glucose (βD386Q [20]): 74%
- Growth on succinate plates (βD386A [21]): +++/+++
- Growth on succinate plates (βD380Q/βD386Q [22]): +++/+++
- Growth on succinate plates (βD380A/βD386A [23]): +++/+++
- residual ATPase activity [24]: 80%
- inhibition of ATPase, double mutants (in words) [25]: very little or no inhibition
- growth of wild-type cells in presence of peptide (in words) (wild type E. coli cells): abrogated growth
- Growth yield in limiting glucose (βD380Q [26]): 90%

Compound: melittin
- ATPase inhibitory activity (in words) (ATP synthase): strongly inhibited

Compound: [N-]=[N+]=[N-].[Na+] [NaN3]
- maximal inhibition of mutant or wild-type ATP synthase (in words) (ATP synthase): partially or incompletely inhibited

Compound: [Cl][Sc]([Cl])[Cl] [ScCl3]
- maximal inhibition of mutant or wild-type ATP synthase (in words) (ATP synthase): partially or incompletely inhibited

Compound: O=[N+]([O-])c1ccc(Cl)c2nonc12 [NBD-Cl]
- maximal inhibition of mutant or wild-type ATP synthase (in words) (ATP synthase): partially or incompletely inhibited
